Laboratory results: ChEMBL document CHEMBL1131833, “Synthesis and cytotoxic activity of N-(2-pyridylsulfenyl)urea derivatives. A new class of potential antineoplastic agents” (Bioorg Med Chem Lett, 1999)
pIC50: −log10 of the molar value.

Tests used:
Format in all cases: functional, cell-based
[1] = test system: HT-29; assay: Cytotoxicity against HT-29 colon carcinoma cell line; conditions: Homo sapiens
In short: (§1)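 Growth inhibition read by cell counting after 3 days of continuous exposure to 100, 10, 1, 0.1 or 0.01 µM compound. Parallel cultures counted daily to confirm exponential growth. IC50 from the counts; where inhibition stayed low across the range, reported as > highest tested concentration.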

[2] = test system: MEL-AC cell line; assay: Cytotoxicity against MEL-AC melanoma cell line; conditions: Homo sapiens; in short: as §1
[3] = test system: K562; assay: Cytotoxicity against K-562 myelocytic leukemia cell line; conditions: Homo sapiens; in short: as §1
[4] = test system: CCRF-CEM; assay: Cytotoxicity against CCRF-CEM lymphocytic leukemia cell line; conditions: Homo sapiens; in short: as §1
[5] = test system: Calu-1; assay: Cytotoxicity against HTB-54 lung carcinoma cell line; conditions: Homo sapiens; in short: as §1
[6] = species on record: Homo sapiens; assay: Cytotoxicity against normal PMBC cells in clonogenic assay
In short: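 Human peripheral blood mononuclear cells at 2.0-2.5 ×10^6 cells/mL in Iscove's medium. Clonogenic methylcellulose culture (0.9% final) with 30% fetal calf serum, 10% PHA-LCM and 6 U recombinant human erythropoietin plus compound, 14 days at 37°C. Colonies counted; at least 3 independent experiments, each in triplicate, per compound and concentration.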

SMILES	pIC50 [1]	pIC50 [2]	pIC50 [3]	pIC50 [4]	pIC50 [5]	pIC50 [6]
CCOC(=O)c1cccnc1S(=O)(=O)NC(=O)Nc1ncccn1	< 4.00	5.92	4.28	5.46	5.80	–
CCOC(=O)c1cccnc1SNC(=O)Nc1nc(OC)cc(OC)n1	4.02	4.37	4.37	6.15	4.13	–
CCOC(=O)c1cc([N+](=O)[O-])cnc1SNC(=O)Nc1ncccn1	< 4.00	6.70	6.70	5.82	4.85	–
CCOC(=O)c1cccnc1S(=O)(=O)NC(=O)Nc1ccc(Cl)cc1	< 4.00	< 4.00	4.85	5.37	< 4.00	–
CCOC(=O)c1cccnc1SNC(=O)Nc1ncccn1	5.32	4.47	6.00	4.82	5.74	4.87
COc1cccc2c1C(=O)c1c(O)c3c(c(O)c1C2=O)C[C@@](O)(C(=O)CO)C[C@@H]3O[C@H]1C[C@H](N)[C@H](O)[C@H](C)O1 [DOXORUBICIN]	6.15	5.92	6.00	–	5.96	4.40
